Experimental data reported in ChEMBL document CHEMBL2046406 (J Med Chem, 2012).
Active and inactive are the calls of the source. The rule behind the calls is not given here.

Legend:
[1] = molecular target: T1, Mu-type opioid receptor (Homo sapiens, UniProt P35372); assay: biochemical; assay type: cell-based, CHO
[2] = species: Homo sapiens; assay: Selectivity index, ratio of inhibition of human kappa opioid receptor to inhibition of human mu opioid receptor
[3] = molecular target: T2, Kappa-type opioid receptor (Homo sapiens, UniProt P41145); assay: biochemical; assay type: cell-based, CHO
T2 sequence (P41145 whole entry): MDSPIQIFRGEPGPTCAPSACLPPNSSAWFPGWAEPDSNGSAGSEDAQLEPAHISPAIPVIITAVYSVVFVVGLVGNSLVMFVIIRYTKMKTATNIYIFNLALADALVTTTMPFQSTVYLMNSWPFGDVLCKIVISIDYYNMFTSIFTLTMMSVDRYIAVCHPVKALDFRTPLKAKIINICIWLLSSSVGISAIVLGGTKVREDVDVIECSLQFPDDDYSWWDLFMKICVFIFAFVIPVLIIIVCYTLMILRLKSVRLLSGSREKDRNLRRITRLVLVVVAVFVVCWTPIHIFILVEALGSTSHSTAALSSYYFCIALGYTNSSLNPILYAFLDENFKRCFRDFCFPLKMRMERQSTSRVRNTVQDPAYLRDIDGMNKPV

[4] = molecular target: T3, Delta-type opioid receptor (Homo sapiens, UniProt P41143); assay: Displacement of [3H]-naltrindole from human delta opioid receptor expressed in CHO cells at 10 uM after 3 hrs by scintillation counting; assay type: cell-based
T3 sequence (P41143 whole entry): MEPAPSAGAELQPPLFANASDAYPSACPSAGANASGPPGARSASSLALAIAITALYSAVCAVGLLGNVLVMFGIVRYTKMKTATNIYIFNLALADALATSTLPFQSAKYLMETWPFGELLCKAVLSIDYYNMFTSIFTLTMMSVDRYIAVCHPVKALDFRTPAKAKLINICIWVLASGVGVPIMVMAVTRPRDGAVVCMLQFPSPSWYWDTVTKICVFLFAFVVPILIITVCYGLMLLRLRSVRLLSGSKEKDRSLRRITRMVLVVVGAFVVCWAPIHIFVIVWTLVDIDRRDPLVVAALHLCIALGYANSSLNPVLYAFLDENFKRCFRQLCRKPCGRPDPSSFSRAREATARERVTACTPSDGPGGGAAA

[5] = species: Homo sapiens; assay: Selectivity index, ratio of inhibition of human delta opioid receptor to inhibition of human mu opioid receptor
[6] = molecular target: T1, Mu-type opioid receptor; assay: Antagonist activity at human mu opioid receptor expressed in CHO cells assessed as inhibition of DAMGO-induced […]GTPgammaS binding after 60 mins by scintillation counting; assay type: functional, cell-based
[7] = molecular target: T2, Kappa-type opioid receptor; assay: Agonist activity at human kappa opioid receptor expressed in CHO cells assessed as stimulation of […]GTPgammaS binding after 60 mins by scintillation counting relative to control; assay type: functional, cell-based
In short: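 Membranes from CHO cells stably expressing human KOR (15 μg protein per tube) or MOR (7.5 μg protein per tube). Nonspecific binding with 10 μM GTPγS. Filtration, then scintillation counting. Triplicate, at least three experiments.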

[8] = molecular target: T3, Delta-type opioid receptor; assay: Displacement of [3H]-naltrindole from human delta opioid receptor expressed in CHO cells after 3 hrs by scintillation counting; assay type: cell-based
In short: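 CHO membranes expressing human KOR or DOR incubated with radioligand and 12 compound concentrations in 1 mL 50 mM Tris-HCl, pH 7.5, at 25 °C. […] Nonspecific binding with 10 μM naloxone. Three experiments in triplicate.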

[9] = molecular target: T1, Mu-type opioid receptor; assay: Agonist activity at human mu opioid receptor expressed in CHO cells assessed as stimulation of […]GTPgammaS binding after 60 mins by scintillation counting; assay type: functional, cell-based
[10] = molecular target: T1, Mu-type opioid receptor; assay: Agonist activity at human mu opioid receptor expressed in CHO cells assessed as stimulation of […]GTPgammaS binding after 60 mins by scintillation counting relative to control; assay type: functional, cell-based
[11] = molecular target: T2, Kappa-type opioid receptor; assay: Antagonist activity at human kappa opioid receptor expressed in CHO cells assessed as inhibition of U50488-induced […]GTPgammaS binding after 60 mins by scintillation counting; assay type: functional, cell-based
In short: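 κ antagonism: hKOR-CHO membranes incubated with compound plus 100 nM U50,488.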

[12] = molecular target: T1, Mu-type opioid receptor; assay: Antagonist activity at human mu opioid receptor expressed in CHO cells assessed as inhibition of DAMGO-induced […]GTPgammaS binding after 60 mins by scintillation counting relative to control; assay type: functional, cell-based
[13] = molecular target: T2, Kappa-type opioid receptor; assay: Agonist activity at human kappa opioid receptor expressed in CHO cells assessed as stimulation of […]GTPgammaS binding after 60 mins by scintillation counting; assay type: functional, cell-based
[14] = species: Homo sapiens; assay: Selectivity index, ratio of inhibition of human delta opioid receptor to inhibition of human kappa opioid receptor
[15] = species: Homo sapiens; assay: Selectivity index, ratio of inhibition of human mu opioid receptor to inhibition of human kappa opioid receptor
[16] = molecular target: T2, Kappa-type opioid receptor; assay: Displacement of [3H]-U69,593 from human kappa opioid receptor expressed in CHO cells at 10 uM after 60 mins by scintillation counting; assay type: cell-based
[17] = Displacement of [3H]-naltrindole from human delta opioid receptor expressed in CHO cells after 3 hrs by scintillation counting

T1 sequence (P35372 whole entry): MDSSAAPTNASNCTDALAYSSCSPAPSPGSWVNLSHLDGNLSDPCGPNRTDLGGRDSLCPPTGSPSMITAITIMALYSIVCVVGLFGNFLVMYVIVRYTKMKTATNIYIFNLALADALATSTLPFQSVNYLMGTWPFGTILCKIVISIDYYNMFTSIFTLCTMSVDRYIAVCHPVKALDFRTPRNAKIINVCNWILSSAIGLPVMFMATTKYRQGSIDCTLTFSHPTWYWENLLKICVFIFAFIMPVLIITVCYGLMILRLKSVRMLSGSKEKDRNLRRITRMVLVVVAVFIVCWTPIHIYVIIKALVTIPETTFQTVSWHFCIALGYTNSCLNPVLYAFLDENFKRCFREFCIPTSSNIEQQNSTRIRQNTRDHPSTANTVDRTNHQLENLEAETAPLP

| Structure (SMILES) | Ki [1] | Selectivity ratio [2] | Ki [3] | inhibition [4] | Selectivity ratio [5] | IC50 ([6]; read-out: IC50) | Emax [7] | Ki [8] | EC50 [9] | Emax [10] | Activity [11] | Imax [12] | EC50 [13] | Selectivity ratio [14] | Selectivity ratio [15] | IC50 ([6]; cho) | inhibition [16] | Ki [17] |
| --- | --- | --- | --- | --- | --- | --- | --- | --- | --- | --- | --- | --- | --- | --- | --- | --- | --- | --- |
| CN1CC[C@]23c4c5ccc(NCc6ccc(O)cc6)c4O[C@H]2[C@@H](O)C=C[C@H]3[C@H]1C5 | 44 nM | 230 | 560 nM | 19% | 13 | – | – | – | – | – | – | – | – | – | – | – | – | – |
| COc1cccc(CNc2ccc3c(c2)[C@@]24CCCC[C@H]2[C@@H](C3)N(CC2CCC2)CC4)c1 | 0.69 nM | 220 | 3.5 nM | – | 5 | 80 nM | 120% | 150 nM | 3.8 nM | 39% | inactive | 66% | 39 nM | – | – | – | – | – |
| Nc1ccc2c(c1)[C@@]13CCCC[C@H]1[C@@H](C2)N(CC1CC1)CC3 | – | – | – | – | – | – | – | – | – | – | – | – | – | 830 | 7 | – | – | – |
| Oc1ccccc1CNc1ccc2c(c1)[C@@]13CCCC[C@H]1[C@@H](C2)N(CC1CCC1)CC3 | 1.7 nM | 65 | 1.7 nM | – | – | 810 nM | 130% | 110 nM | 38 nM | 49% | inactive | 32% | 47 nM | 65 | – | – | – | – |
| Oc1cccc(CNc2ccc3c(c2)C[C@@H]2[C@@H]4CCCC[C@]34CCN2CC2CC2)c1 | 150 nM | – | 0.99 nM | 46% | – | – | 160% | – | – | – | inactive | – | 27 nM | > 10000 | 150 | – | – | – |
| CN1CC[C@]23c4c5ccc(NCc6ccccc6O)c4O[C@H]2[C@@H](O)C=C[C@H]3[C@H]1C5 | – | – | 370 nM | 27% | – | – | – | – | – | – | – | – | – | – | – | – | – | – |
| Oc1ccccc1CNc1ccc2c(c1)[C@@]13CCCC[C@H]1[C@@H](C2)N(CC1CC1)CC3 | 1.9 nM | – | 0.26 nM | – | – | 160 nM | 110% | 30 nM | 8.8 nM | 44% | inactive | 47% | 2.3 nM | 150 | 10 | – | – | – |
| c1cc2c(cc1CNc1ccc3c(c1)[C@@]14CCCC[C@H]1[C@@H](C3)N(CC1CCC1)CC4)OCO2 | 0.34 nM | 160 | 1.1 nM | – | 3 | 94 nM | 130% | 53 nM | 3.6 nM | 39% | inactive | 60% | 27 nM | – | – | – | – | – |
| Oc1ccc(CNc2ccc3c(c2)[C@@]24CCCC[C@H]2[C@@H](C3)N(CC2CCC2)CC4)cc1 | 0.35 nM | 340 | 2.3 nM | – | 7 | 75 nM | 130% | 120 nM | 3.6 nM | 38% | inactive | 56% | 38 nM | – | – | – | – | – |
| O=[N+]([O-])c1cccc(CNc2ccc3c(c2)[C@@]24CCCC[C@H]2[C@@H](C3)N(CC2CCC2)CC4)c1 | 0.43 nM | 350 | 1.1 nM | – | 3 | 6.8 nM | 140% | 150 nM | 1.1 nM | 70% | inactive | 49% | 0.79 nM | – | – | – | – | – |
| CN1CC[C@]23CCCC[C@H]2[C@H]1Cc1ccc(NCc2cccc(O)c2)cc13 | 0.42 nM | – | 10 nM | – | – | – | 140% | 720 nM | 6.5 nM | – | inactive | – | 230 nM | – | – | Not Active | – | – |
| COc1ccc(CNc2ccc3c4c2O[C@H]2[C@@H](O)C=C[C@H]5[C@@H](C3)N(C)CC[C@@]452)cc1 | 60 nM | > 160 | – | 12% | > 160 | – | – | – | – | – | – | – | – | – | – | – | 54% | – |
| CN1CC[C@]23CCCC[C@H]2[C@H]1Cc1ccc(N)cc13 | 7.9 nM | 190 | 110 nM | – | 14 | – | – | – | – | – | – | – | – | – | – | – | – | 1500 nM |
| COc1ccccc1CNc1ccc2c3c1O[C@H]1[C@@H](O)C=C[C@H]4[C@@H](C2)N(C)CC[C@@]341 | – | – | 220 nM | 22% | – | – | – | – | – | – | – | inactive | – | – | – | Not Active | – | – |
| CN1CC[C@]23c4c5ccc(NCc6cccc(O)c6)c4O[C@H]2[C@@H](O)C=C[C@H]3[C@H]1C5 | 7 nM | – | 910 nM | 31% | – | – | – | – | 550 nM | – | – | – | – | – | – | Not Active | – | – |
| Nc1ccc2c(c1)[C@@]13CCCC[C@H]1[C@@H](C2)N(CC1CCC1)CC3 | – | – | – | – | – | – | – | – | – | – | – | – | – | 100 | 2 | – | – | – |
| COc1ccc(CNc2ccc3c(c2)[C@@]24CCCC[C@H]2[C@@H](C3)N(CC2CCC2)CC4)cc1 | 0.86 nM | 300 | 4.5 nM | – | 5 | 150 nM | 120% | 260 nM | 7.8 nM | 34% | inactive | 55% | 50 nM | – | – | – | – | – |
| COc1ccc(CNc2ccc3c(c2)[C@@]24CCCC[C@H]2[C@@H](C3)N(CC2CC2)CC4)cc1 | – | 65 | – | – | 2 | 10 nM | 130% | – | 6.8 nM | 30% | inactive | 67% | 5.3 nM | – | – | – | – | – |
| Oc1ccc(CNc2ccc3c(c2)[C@@]24CCCC[C@H]2[C@@H](C3)N(CC2CC2)CC4)cc1 | 0.28 nM | 44 | 0.27 nM | – | – | 7.6 nM | 100% | 13 nM | – | 19% | inactive | 80% | 1.8 nM | 44 | – | – | – | – |
| COc1cccc(CNc2ccc3c4c2O[C@H]2[C@@H](O)C=C[C@H]5[C@@H](C3)N(C)CC[C@@]452)c1 | – | – | 500 nM | 33% | – | – | – | – | – | – | – | – | – | – | – | – | – | – |
| COc1ccc2c3c1O[C@H]1C(=O)CC[C@H]4[C@@H](C2)N(C)CC[C@]314 | – | – | – | 37% | – | – | – | – | – | – | – | – | – | – | – | – | – | – |
